Screening results deposited in PubChem by Broad Institute.
Cneo AK release: causes C. neoformans cell lysis. adenylate kinase release luminescence, 4 h; normalised: neutral wells 0, clomiphene wells 100. lysis activity, % at 15 µM. 0.2% of 360,000 active;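 active = mean lysis activity across replicates of at least 80%, whatever share of replicates individually reach that level; inactive = mean lysis activity below 80%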
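Test system: log-phase Cryptococcus neoformans yeast cells. Input: 5 × 10^6 yeast cells/mL. Medium: fresh YPD growth medium. Doses: single dose. Incubation: static 4 h at 37 °C with compound, 1 h detection. Measured by: luminescent adenylate kinase detection reagent. Read-out: signal increase indicating cell lysis. Benchmarks: Clomiphene.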
CaV13 FRET inh: Primary screen for inhibitors of IQ motif and Ca2+-dependent inactivation inhibitor domain binding in CACNA1D, Förster resonance energy transfer in living cells, …; HEK cells, CFP/YFP FRET ICDI-IQ, plate reader, 10 min; percent FRET-ratio fall versus neutral wells; inhibition, % at 12.3 µM; 0.098% of 340,000 active;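 active = mean replicate inhibition of at least 30% and at least 1% of replicates passing that level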;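 note: 0% = median of the neutral control wells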
F508del corr: CFTR F508del correction in bronchial cells; 0.36% of 350,000 active; CFBE cells, YFP halide quenching; stimulated with forskolin plus potentiator P3; % fluorescence drop versus neutral controls; AID 720511; activity (quench increase), % at 7.58 µM;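 active = mean added fluorescence quench of at least 8% versus neutral control, with both replicates also reaching 8%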;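 note: cells transiently co-express mutant CFTR-F508del with the halide-sensitive YFP; corrector assay measuring rescue of mutant channel to the surface after 24 h compound exposure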
rRNA inh HTS: inhibits bacterial ribosomal RNA function over humanized ribosomes; 1.6% of 350,000 active; GFP signal change (wild-type ribosome), % (test concentration not listed); E. coli WT GFP vs humanized-ribosome RFP mutants, fluorescence, 24 h; hits give low values; DMSO median 0, no signal -100;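 active = significant combined selectivity score with lowered wild-type GFP, culture density cut under 30%, mutant RFP and density less affected; inactive = any of these conditions unmet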
* = called active by the depositor; . = not tested or not shown. This is a sample that favours compounds with a hit; in the whole collection about 1.7% have one here.

SMILES	Cneo AK release	CaV13 FRET inh	F508del corr	rRNA inh HTS
O=C(Nc1ccc(C(F)(F)F)cc1)N[C@@H]1CC[C@@H](CCn2cc(C3(O)CCCC3)nn2)O[C@H]1CO	1	.	-1	-5
COc1ccc(/C=C/CN2CCCC(CO)(Cc3cccc(Cl)c3)C2)cc1 (stereo not drawn)	4	-4	0	-47*
O=C(C[C@@H]1C[C@@H]2c3cc(NC(=O)C4CCC4)ccc3O[C@@H]2[C@@H](CO)O1)NCc1cccc(F)c1	2	.	-5	-1
C[C@H]1CN([C@@H](C)CO)C(=O)c2cc(C#CCN(C)C)cnc2O[C@@H]1CN(C)C(=O)Nc1cccc(F)c1	113*	.	2	4
O=C(Nc1nc2ccc(F)cc2s1)c1ccc([N+](=O)[O-])o1	0	-10	-10	-26*
Nc1ccc(C(=O)OCC(=O)N2CCc3ccccc3C2)cc1[N+](=O)[O-]	-2	.	.	-23*
Cn1cccc1/C=C1\SC(=S)N(NC(=O)c2ccccc2O)C1=O	.	-17	1	-28*
c1ccc(CSc2ncnc3sccc23)cc1	2	-4	.	-27*
Nc1ccc(S(=O)(=O)Nc2cnc3c(Cl)cccc3n2)cc1	.	-11	2	1
C/C=C/c1ccc([C@H]2[C@@H](CO)N(C(=O)C3CC3)C23CN(C(=O)NC(C)C)C3)cc1	.	.	1	1
CCN(C(=O)Nc1cccc(Cl)c1)c1ccccc1	2	-5	-5	0
CC(C)NC(=S)N/N=C/c1c[nH]c2ccccc12	.	-8	.	.
CN(C)c1ccc2c(c1)[C@H]1C[C@H](CC(=O)NC3CCCC3)O[C@H](CO)[C@H]1O2	0	.	-5	-1
N#Cc1ccc(-c2ccc([C@@H]3[C@@H](CO)N4C(=O)CN(C(=O)Cc5ccccc5)C[C@H]34)cc2)cc1	.	.	-2	-4
O=c1oc2cc(O)ccc2cc1-c1nc2ccccc2o1	.	38*	2	-3
COc1ccc(OCc2cc(C(=O)N[C@H]3CCCCNC3=O)no2)c(Cl)c1	-12	-2	-1	-1
CO[C@H]1CN(C)C(=O)c2cc(NS(C)(=O)=O)ccc2OC[C@@H](C)N(Cc2nccs2)C[C@@H]1C	-3	.	1	-1
C/C(=N/OC(=O)c1ccccc1Br)c1ccc(C)cc1	-11	-4	-3	-18*
COCCNC(=O)c1cc(-c2ccc(-c3ccccc3)cc2)nc2ccccc12	-1	-2	9.9*	-6
N=C1/C(=C\c2coc3ccccc3c2=O)C(=O)N=C2SC(c3ccncc3)=NN12	-7	-140	1	-15*
NC(=O)C1(C(=O)O)OC1(c1ccc(Cl)cc1)c1ccccc1Cl (stereo not drawn)	5	-5	7	1
COC(=O)CN1C(=S)N(c2ccc(F)cc2)C(=O)C1CC(=O)Nc1ccccc1 (stereo not drawn)	-3	3	-5	-6
O=C(CN1CCCC1)Nc1ccccc1Sc1ccc(Cl)cc1	.	-6	2	-42*
Cc1cc(C)cc(-n2c(C)cc(/C=N\NC(=O)COc3cccc4cccnc34)c2C)c1	0	-4	1	-21*
COc1ccc(NC(=S)Nc2ccc(C)c(Cl)c2)cc1OC	2	-5	-2	-40
SMILES	Cneo AK release	CaV13 FRET inh	F508del corr	rRNA inh HTS
Cc1nc(SCc2ccccc2)c2ccsc2n1	.	-2	0	-30
Cc1noc(C)c1NC(=O)N(C)C[C@@H]1Oc2ccc(NC(=O)C3CC3)cc2CC(=O)N([C@H](C)CO)C[C@@H]1C	107*	.	0	4
O=S(=O)(Nc1ccc(-n2cccc2)cc1)c1ccc(F)cc1	3	-1	-4	-59
Cc1n[nH]c(C)c1N=Nc1ccc(Br)cc1	3	-4	-1	-36*
O=C(Nc1nc(-c2ccccc2)cs1)c1cccs1	-7	.	.	.
O=S(=O)(c1cccs1)N1CCCCN2[C@H](CO)[C@H](c3ccc(C4=CCCCC4)cc3)[C@@H]2C1	1	.	1	.
